Assay results from ChEMBL document CHEMBL5532699, “Design, docking optimization, and evaluation of biotin-PEG4-1,8-naphthalimide as a potent and safe antitumor agent with dual targeting of ferroptosis and DNA” (RSC Med Chem, 2024).

Tests used:
U-251 [1] = assay: Antiproliferative activity against human U-251 cells incubated for 48 hrs by MTT assay; format: functional, cell-based; details: U-251, 48 h
Method in brief: (§1)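 Monolayer cells in DMEM with 10% FBS, penicillin and streptomycin, 37°C, 5% CO2. Exponentially growing cells were seeded in 96-well plates and exposed to compound for 48 h. MTT was then added for 4 h at 37°C. Medium was removed, formazan dissolved in DMSO, and OD read at 490 nm. Each plate had five replicate wells, and assays were repeated three times per line.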

[2] = Toxicity in nude mouse xenografted with human U-251 cells assessed as decrease in animal movement at 25 mg/kg, ip administered once every two days for 21 days; format: organism-based; details: in vivo, 504 h, time 21 day
Method in brief: (§2)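 1×10^6 tumor cells injected s.c. into the right flank of nude mice. At mean tumor volume 60–80 mm³, animals randomized to vehicle or treatment groups (n = 6). Compound in 5% v/v DMSO/saline given i.p. every 2 days. Tumor size and weight recorded; volume = lw²/2 from length and width. Body weight tracked as the systemic toxicity index.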

U-251 [3] = assay: Antitumor activity against human U-251 cells xenografted in nude mouse assessed as tumor inhibition ratio at 25 mg/kg, ip administered once every two days for 21 days relative to control; format: functional; details: U-251, 504 h, time 21 day; method in brief: as §2
[4] = Toxicity in nude mouse xenografted with human U-251 cells assessed as decrease in body weight at 25 mg/kg, ip administered once every two days for 21 days; format: organism-based; details: in vivo, 504 h, time 21 day; method in brief: as §2
[5] = Cytotoxicity against HUVEC cells incubated for 48 hrs by MTT assay; format: toxicity, cell-based; details: human; method in brief: as §1
U-251 [6] = assay: Antitumor activity against human U-251 cells xenografted in nude mouse assessed as tumor inhibition ratio at 5 mg/kg, ip administered once every two days for 21 days relative to control; format: functional; details: U-251, 504 h, time 21 day; method in brief: as §2
HCT-116 = assay: Antiproliferative activity against human HCT-116 cells incubated for 48 hrs by MTT assay; format: functional, cell-based; details: HCT-116, 48 h; method in brief: as §1
A549 = assay: Antiproliferative activity against human A549 cells incubated for 48 hrs by MTT assay; format: functional, cell-based; details: A549, 48 h; method in brief: as §1
T-24 = assay: Antiproliferative activity against human T24 cells incubated for 48 hrs by MTT assay; format: functional, cell-based; details: T-24, 48 h; method in brief: as §1
MDA-MB-231 = assay: Antiproliferative activity against human MDA-MB-231 cells incubated for 48 hrs by MTT assay; format: functional, cell-based; details: MDA-MB-231, 48 h; method in brief: as §1
MGC-803 [7] = assay: Antitumor activity against human MGC-803 cells xenografted in nude mouse assessed as tumor inhibition ratio at 5 mg/kg, ip administered once every two days for 21 days relative to control; format: functional; details: MGC-803, 504 h, time 21 day
Method in brief: (§3)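 1×10^6 tumour cells were injected subcutaneously into the right flank of nude mice. At a mean tumour volume of 60–80 mm³, mice were randomised into solvent control and treated groups (n = 6). Compound in 5% v/v DMSO/saline was given i.p. every 2 days. Tumour length and width were measured, V = lw²/2, and tumour weight was recorded.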

[8] = Cytotoxicity against HK-2 cells incubated for 48 hrs by MTT assay; format: toxicity, cell-based; details: human; method in brief: as §1
U-251 [9] = assay: Antitumor activity against human U-251 cells xenografted in nude mouse assessed as tumor inhibition ratio at 10 mg/kg, ip administered once every two days for 21 days relative to control; format: functional; details: U-251, 504 h, time 21 day; method in brief: as §3
[10] = Toxicity in nude mouse xenografted with human MGC-803 cells assessed as pathological changes in heart at 5 mg/kg, ip administered once every two days for 21 days by H and E staining based analysis; format: organism-based; details: in vivo, 504 h, time 21 day
Method in brief: (§4)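 Major organs from MGC-803 xenograft nude mice (i.p. dosing in 5% DMSO/saline every 2 days, n = 6) were stained with haematoxylin-eosin and examined at 200×.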

[11] = Toxicity in nude mouse xenografted with human U-251 cells assessed as decrease in body weight at 10 mg/kg, ip administered once every two days for 21 days; format: organism-based; details: in vivo, 504 h, time 21 day
Method in brief: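 Subcutaneous xenograft in nude mice (1×10^6 cells, right flank). At 60–80 mm³, mice were randomised (n = 6 per group) to solvent control or treatment. Compound in 5% v/v DMSO/saline was given i.p. once every 2 days. Body weight was recorded as the indicator of systemic toxicity.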

MGC-803 [12] = assay: Antiproliferative activity against human MGC-803 cells incubated for 48 hrs by MTT assay; format: functional, cell-based; details: MGC-803, 48 h
Method in brief: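 Cells kept as monolayers in DMEM with 10% FBS, streptomycin and penicillin, 37°C, 5% CO₂. Exponentially growing cells seeded in 96-well plates, exposed 48 h, then MTT (10 mg/mL stock) for 4 h at 37°C. Medium removed, formazan dissolved in DMSO, OD read at 490 nm. Five wells per condition; each cell line run three times.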

[13] = Toxicity in nude mouse xenografted with human MGC-803 cells assessed as pathological changes in liver at 5 mg/kg, ip administered once every two days for 21 days by H and E staining based analysis; format: organism-based; details: in vivo, 504 h, time 21 day; method in brief: as §4
[14] = Toxicity in nude mouse xenografted with human MGC-803 cells assessed as pathological changes in lung at 5 mg/kg, ip administered once every two days for 21 days by H and E staining based analysis; format: organism-based; details: in vivo, 504 h, time 21 day; method in brief: as §4
[15] = Toxicity in nude mouse xenografted with human MGC-803 cells assessed as pathological changes in spleen at 5 mg/kg, ip administered once every two days for 21 days by H and E staining based analysis; format: organism-based; details: in vivo, 504 h, time 21 day; method in brief: as §4
[16] = Toxicity in nude mouse xenografted with human U-251 cells assessed as decrease in animal movement at 10 mg/kg, ip administered once every two days for 21 days; format: organism-based; details: in vivo, 504 h, time 21 day
[17] = Metabolic stability in male CD-1 mouse liver microsomes assessed as half life at 2 uM incubated for 60 min in the presence of NADPH by LC-MS/MS analysis; format: ADME, Microsome
Method in brief: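 Male CD-1 mouse liver microsomes at 0.5 mg/mL final in 100 mM phosphate buffer, pH 7.4. Mixture was preincubated with 1 mM NADPH (PBS only for the negative control) for 10 min at 37°C. Reaction was started with test compound at 2 µM final. Aliquots were taken at 0.5, 15, 30, 45 and 60 min into cold methanol with internal standard, centrifuged, and the supernatant analysed by LC-MS/MS.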

| Compound | IC50 (U-251 [1]) | IC50 at 48 h [5] | IC50 (HCT-116) | IC50 (A549) | IC50 (T-24) | IC50 (MDA-MB-231) | inhibition in vivo at 5 mg/kg (MGC-803 [7]) | IC50 at 48 h [8] | further results |
| --- | --- | --- | --- | --- | --- | --- | --- | --- | --- |
| Cn1nnc2c(C(N)=O)ncn2c1=O [TEMOZOLOMIDE] | > 50 µM |  |  |  |  |  |  |  | Activity [2]: Toxic; inhibition in vivo at 25 mg/kg (U-251 [3]): 74.2%; Activity [4]: Toxic |
| CN(C)CCN1C(=O)c2cccc3cc(N)cc(c23)C1=O [AMONAFIDE] | > 50 µM | 21.9 µM | 25.7 µM | 12.4 µM | 7.94 µM | 21.1 µM | 42.2% | 27.2 µM | inhibition in vivo at 5 mg/kg (U-251 [6]): 35.4% |
| CN(C)CCN1C(=O)c2cccc3c(N4CCNCC4)ccc(c23)C1=O | 10.5 µM | 1.99 µM | 7.15 µM | 13.5 µM | 5.86 µM | 0.96 µM | 40.3% | 6.38 µM | inhibition in vivo at 10 mg/kg (U-251 [9]): 71.5%; Activity [10]: Non-Toxic; Activity [11]: Toxic; IC50 (MGC-803 [12]): 1.72 µM; Activity [13]: Non-Toxic; Activity [14]: Non-Toxic; Activity [15]: Non-Toxic; Activity [16]: Toxic; half-life at 2 µM [17]: > 3.08 h |
| CN(C)CCN1C(=O)c2cccc3cc([N+](=O)[O-])cc(c23)C1=O [MITONAFIDE] | 9.68 µM | 5.9 µM | 12.2 µM | 3.6 µM |  | 7.59 µM |  | 2.13 µM |  |
